ChEMBL document CHEMBL4680177, “Novel distamycin analogues that block the cell cycle of African trypanosomes with high selectivity and potency” (Eur J Med Chem, 2020)
Each block holds one compound with its values, some of them ahead of it. Activity calls are given as the source filed them. The rule behind the calls is not given here.

Key:
J774 [1] = assay: Cytotoxicity against mouse J774 cells assessed as reduction in cell viability at 120 uM after 24 hrs by WST-1 assay; assay type: cell-based; details: j774, 24 h
In short: (§1)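 J774 murine macrophages in DMEM with 10% FBS, 37 °C, 5% CO2. Exposed 24 h to a 6-point compound series, in triplicate, up to 120 µM with DMSO 1% v/v. Viability read with WST-1 reagent relative to DMSO control and EC50 taken from nonlinear fit. The selectivity index is the macrophage EC50 divided by the trypanosome EC50.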

[2] = system: Trypanosoma brucei brucei; assay: Antitrypanosomal activity against bloodstream form Trypanosoma brucei brucei 427 […] assessed as cell viability after 24 hrs by propidium iodide staining based flow cytometric analysis; assay type: functional, organism-based; details: Trypanosoma brucei, 427, 24 h
In short: (§2)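 Bloodstream T. b. brucei 427 expressing hGrx1-roGFP2 (line 449_Grx-roGFP2), grown in HMI-9 with 10% FBS, 37 °C, 5% CO2. Biosensor induced with oxytetracycline (1 µg/mL final). Exponential-phase cells seeded at 5×10^5/mL and exposed 24 h to a single 5 µM screen, or to 0.0001–120 µM for EC50. DMSO ≤1% v/v. Viability read by PI exclusion on flow cytometry, expressed relative to DMSO control. EC50 from nonlinear fit; ≥3 replicates, S.D.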

J774 [3] = assay: Cytotoxicity against mouse J774 cells assessed as reduction in cell viability >120 uM after 24 hrs by WST-1 assay; assay type: cell-based; details: j774, 24 h; in short: as §1
[4] = system: Trypanosoma brucei brucei; assay: Antitrypanosomal activity against bloodstream form Trypanosoma brucei brucei 427 […] assessed as cell viability at 5 uM after 24 hrs by propidium iodide staining based flow cytometric analysis relative to control; assay type: functional; in short: as §2
[5] = Selectivity index, ratio of EC50 for cytotoxicity against mouse J774 cells to EC50 for antitrypanosomal activity against bloodstream form Trypanosoma brucei brucei 427; assay type: toxicity, cell-based; details: read-out: Ratio EC50; in short: as §1
[6] = system: Trypanosoma brucei brucei; assay: Induction of oxidative stress in bloodstream form Trypanosoma brucei brucei 427 at 250 uM after 20 min by propidium iodide staining based flow cytometric analysis
[7] = Selectivity ratio of EC50 for antitrypanosomal activity against bloodstream form Trypanosoma brucei brucei 427 assessed as cell viability after 24 hrs to antitrypanosomal activity against bloodstream form Trypanosoma brucei brucei 427 assessed as cell viability after 48 hrs; assay type: functional
[8] = system: Trypanosoma brucei brucei; assay: Antitrypanosomal activity against bloodstream form Trypanosoma brucei brucei 427 […] assessed as cell viability after 48 hrs by propidium iodide staining based flow cytometric analysis; assay type: functional, organism-based; details: Trypanosoma brucei, 427, 48 h
In short: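 Viability of bloodstream T. b. brucei 427 redox-reporter line under lower-density conditions: 1.2×10^4 parasites/mL seeded, 48 h exposure, compound tested up to 60 µM. Nifurtimox included as positive control. Viability read by PI exclusion on flow cytometry.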

[9] = system: Trypanosoma brucei brucei; assay: Induction of membrane permeability in bloodstream form Trypanosoma brucei brucei 427 assessed as change in integrity at EC50 concentration after 4 hrs by propidium iodide staining based flow cytometric analysis
[10] = system: Trypanosoma brucei brucei; assay: Induction of oxidative stress in bloodstream form Trypanosoma brucei brucei 427 up to 5 times EC50 concentration after 4 hrs by propidium iodide staining based flow cytometric analysis; assay type: functional
[11] = system: Trypanosoma brucei brucei; assay: Induction of cell cycle arrest in bloodstream form Trypanosoma brucei brucei 427 assessed as accumulation at 1K+1N cells at 12 nM after 24 hrs by DAPI. staining based epifluorescence microscopic analysis (reference value: 80%); assay type: functional
In short: (§3)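 Parasites at 5×10^5/mL treated 24 h with DMSO 1%, DAC 41 nM, or compound at 12 or 7 nM. Cells fixed in 4% paraformaldehyde for 18 min at room temperature and smeared on slides. Mounted in DAPI medium and scored by epifluorescence microscopy (60X/100X) for kinetoplast/nucleus configuration. At least 50 cells per sample.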

DNA [12] = assay: Competitive binding affinity to Escherichia coli XL-1 pUC18 plasmid DNA at 20 uM after 120 mins by DAPI staining based spectrofluorimetric method relative to control; assay type: nucleic-acid assay
In short: (§4)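 pUC18 or pUC18 carrying a T. brucei minicircle, 5 nM in PBS pH 7.4, incubated 30 or 120 min with 20 µM compound or DMSO 1% v/v. DAPI then added to 500 nM final and emission recorded by spectrofluorimetry (ex 358 nm, em 368–600 nm). Fluorescence normalized to the DNA+DMSO+DAPI control set at 100%. Mean ± S.D., n=3.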

DNA [13] = assay: Competitive binding affinity to Escherichia coli XL-1 pUC18 K-DNA at 20 uM after 120 mins by DAPI staining based spectrofluorimetric method relative to control; assay type: nucleic-acid assay; in short: as §4
DNA [14] = assay: Competitive binding affinity to Escherichia coli XL-1 pUC18 K-DNA at 20 uM after 30 mins by DAPI staining based spectrofluorimetric method relative to control; assay type: nucleic-acid assay; in short: as §4
[15] = system: Trypanosoma brucei brucei; assay: Induction of cell cycle arrest in bloodstream form Trypanosoma brucei brucei 427 assessed as accumulation at single kinetoplast and septum like or partitioned nucleus cells at 12 nM after 24 hrs by DAPI. staining based epifluorescence microscopic analysis relative to control; assay type: functional; in short: as §3
DNA [16] = assay: Competitive binding affinity to Escherichia coli XL-1 pUC18 plasmid DNA at 20 uM after 30 mins by DAPI staining based spectrofluorimetric method relative to control; assay type: nucleic-acid assay; in short: as §4
J774 [17] = assay: Cytotoxicity against mouse J774 cells assessed as reduction in cell viability after 24 hrs by WST-1 assay; assay type: cell-based; details: J774, 24 h; in short: as §1

EC50 [2]: 827 nM
Structure (SMILES): COC(=O)c1nc(NC(=O)c2cc(NC(=O)c3nc(NC(C)=O)sc3C(C)C)cn2C)sc1C(C)C
Activity (J774 [1]): Non-Toxic
Activity (J774 [3]): Nd(Insoluble)
Activity [4]: 5.4%
selectivity ratio [5]: > 145

Structure (SMILES): CC1=CC(=O)c2ccccc2C1=O
Activity [6]: Active

EC50 [2]: 10000 nM
EC50 [8]: 750 nM
Structure (SMILES): CC1CS(=O)(=O)CCN1/N=C/c1ccc([N+](=O)[O-])o1 (centres undefined) [NIFURTIMOX]
Ratio EC50 [7]: 20
selectivity ratio [5]: 10

Structure (SMILES): COC(=O)c1nc(NC(=O)c2cc([N+](=O)[O-])cn2C)sc1C(C)C
Activity [4]: 105.6%

EC50 [2]: 11.8 nM
Activity [9]: inactive
Activity (DNA [12]): inactive
Activity (DNA [13]): 30%
Activity (DNA [14]): 15%
Activity (DNA [16]): 15%
Structure (SMILES): COC(=O)c1nc(NC(=O)c2cc(NC(=O)c3nc(NC(=O)OC(C)(C)C)sc3C(C)C)cn2C)sc1C(C)C
Activity [10]: inactive
Activity [11]: 48%
Activity [4]: 15.5%
Activity [15]: 38%
selectivity ratio [5]: > 10200
EC50 (J774 [17]): 39500 nM

EC50 [2]: 78 nM
Structure (SMILES): Cc1ccc(C(=O)Nc2ccc(S(=O)(=O)O)c3cc(S(=O)(=O)O)cc(S(=O)(=O)O)c23)cc1NC(=O)c1cccc(NC(=O)Nc2cccc(C(=O)Nc3cc(C(=O)Nc4ccc(S(=O)(=O)O)c5cc(S(=O)(=O)O)cc(S(=O)(=O)O)c45)ccc3C)c2)c1 [SURAMIN]
